Test results as given in publication PMC10938441 (ACS Omega, 2024).

Assays:
[1] = Cytotoxicity, MTT reduction assay in HepG2 cells; type: cell-based; settings: human, HepG2 cells, CC50 (HepG2)
Outline: (§1)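 HepG2 cells grown at 37 °C, 5% CO2 in DMEM with streptomycin (40 mg/L) and 10% heat-inactivated FBS. Seeded at 1 × 10^3 cells/well, then exposed to serial dilutions of test compound for 72 h, each concentration in triplicate. MTT added for 4 h; formazan dissolved in isopropanol, read at OD570. Viability expressed as % of vehicle control; CC50 fitted from % viability vs log concentration.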

[2] = Cytotoxicity, methylene blue staining in Calu-3 cells; type: cell-based; settings: human, Calu-3 cell monolayers
Outline: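 Calu-3 monolayers (2 × 10^4 cells/well) exposed to test compound at several concentrations for 72 h at 37 °C, 5% CO2, triplicate per concentration. Cells PBS-washed, then fixed and stained 1 h at 37 °C with HBSS + 1.25% glutaraldehyde + 0.6% methylene blue. Rinsed with water; dye eluted 15 min at room temperature (50% ethanol, 49% PBS, 1% acetic acid); A660 read. CC50 fitted from % viability vs log concentration.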

[3] = system: SARS-CoV-2; type: cell-based, SARS-CoV-2 B.1 lineage; settings: correlation between anti-SARS-CoV-2 activity (EC50) and HepG2 cytotoxicity (CC50)
[4] = system: HepG2 cell lines; test: Cytotoxicity, MTT reduction assay in HepG2 cells; type: cell-based; settings: read-out: CC50 (HepG2), 72 h
Outline: as §1

Compound	CC50 at 72 h [1] [µM]	CC50 at 72 h [2] [µM]	selectivity index [3]	CC50 [4] [µM]
Cc1c(-c2ccc(-c3ccccc3F)cc2)nc2ccc(F)cc2c1C(=O)O [brequinar]	17 ± 4	48 ± 2		
CC(C)=CCC1=C(O)C(=O)c2ccccc2C1=O [lapachol]	71 ± 9	67 ± 2	47 ± 7	
C/C(O)=C(\C#N)C(=O)Nc1ccc(C(F)(F)F)cc1 [teriflunomide]	164	59 ± 2		160 ± 20
